How the values were obtained:
rat [1] = experiment: concentration in expired air after dosing; negative times count back from the end of exposure; settings: dosed: 1,1-dichloroethylene, inhalation, duration: 3 hr, male, Sprague-Dawley
Rat [2] = experiment: concentration in brain after dosing; settings: 10 min; dosed: alpha-Thujone; 25 mg/kg; oral; Male; Harlan Sprague Dawley
Rat [3] = experiment: concentration in plasma after dosing; settings: 3 h; dosed: alpha-Thujone; 25 mg/kg; oral; Male; Harlan Sprague Dawley
Rat [4] = experiment: concentration in plasma after dosing; settings: 5 min; dosed: alpha-Thujone; 50 mg/kg; oral; Female; Harlan Sprague Dawley
Rat [5] = experiment: concentration in plasma after dosing; settings: 10 min; dosed: alpha-Thujone; 25 mg/kg; oral; Male; Harlan Sprague Dawley
Rat [6] = experiment: concentration in plasma after dosing; settings: 20 h; dosed: Pyridine; 25 mg/kg; oral; Male; F344
Rat [7] = experiment: concentration in plasma after dosing; settings: dosed: Pyridine, 5 mg/kg, oral, Male, F344
Mouse [8] = experiment: concentration in plasma after dosing; settings: 2 h; dosed: 2-Hydroxy-4-methoxybenzophenone; 500 mg/kg; oral; Female; B6C3F1
Mouse [9] = experiment: concentration in plasma after dosing; settings: 10 min; dosed: 2-Hydroxy-4-methoxybenzophenone; 250 mg/kg; oral; Female; B6C3F1
Hamster = experiment: concentration in plasma after dosing; settings: dosed: 2,4-Dichlorophenoxyacetic acid, 8.0 mg/kg, iv, Male, Syrian Golden
How it was run: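 A PubMed search, classifier screening and manual review identified published in vivo toxicokinetic studies, which together with two structured collections supplied concentration-versus-time and amount-versus-time points. Points were mostly digitised from plot screenshots with WebPlotDigitizer, otherwise copied from tables. Dose, route, subject details and medium were hand-curated from each paper, and sampling and analytical methods are those of the sources, often unreported.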

Rat [10] = experiment: concentration in liver after dosing; settings: 3 h; dosed: Perfluorohexane-1-sulphonic acid – potassium salt; 16 mg/kg; oral; Female; Harlan Sprague Dawley
Rat [11] = experiment: concentration in liver after dosing; settings: 24 h; dosed: Perfluorohexane-1-sulphonic acid – potassium salt; 16 mg/kg; oral; Female; F344

C=C(Cl)Cl [1,1-dichloroethylene]
rat [1]
Settings	concentration in expired air [ppm]
0.1527 h, 150 ppm	5.19
0.2485 h, 150 ppm	3.34
0.2565 h, 25 ppm	3.35
0.3921 h, 25 ppm	3.42
0.3921 h, 150 ppm	3.42
0.4997 h, 150 ppm	3.48
0.5037 h, 25 ppm	3.48
9 s, 150 ppm	121
88 s, 75 ppm	12.1
205 s, 75 ppm	6.41

rat [1], during exposure
Settings	concentration in expired air [ppm]
-15 s, 75 ppm	63.3
-2.933 h, 75 ppm	46.2
-2.927 h, 150 ppm	71.9
-2.926 h, 300 ppm	190
-2.925 h, 25 ppm	13.3
-2.861 h, 75 ppm	48.8
-2.858 h, 25 ppm	12.4
-2.856 h, 150 ppm	76.7
-2.798 h, 75 ppm	52.3
-2.794 h, 25 ppm	14.7
-2.792 h, 150 ppm	82.7
-2.733 h, 150 ppm	88.4
-2.73 h, 75 ppm	54.3
-2.726 h, 25 ppm	15
-2.658 h, 75 ppm	54.9
-2.654 h, 150 ppm	93.5
-2.651 h, 25 ppm	16.6
-2.599 h, 75 ppm	56.2
-2.595 h, 150 ppm	97.7
-2.591 h, 25 ppm	17.9
-2.539 h, 75 ppm	57.5
-2.535 h, 25 ppm	18.9
-2.531 h, 150 ppm	104
-2.475 h, 75 ppm	58.8
-2.46 h, 25 ppm	19.6
-2.456 h, 150 ppm	107
-2.408 h, 75 ppm	58.9
-2.4 h, 25 ppm	19.6
-2.396 h, 150 ppm	109
-2.336 h, 25 ppm	20.6
-2.336 h, 75 ppm	59.9
-2.336 h, 150 ppm	108
-2.26 h, 75 ppm	59.3
-2.257 h, 150 ppm	110
-2.256 h, 25 ppm	19.7
-2.197 h, 150 ppm	112
-2.196 h, 75 ppm	57.4
-2.189 h, 25 ppm	19.7
-2.137 h, 150 ppm	110
-2.129 h, 75 ppm	60.6
-2.125 h, 25 ppm	17.6
-2.061 h, 25 ppm	20.1
-2.061 h, 75 ppm	61
-2.058 h, 150 ppm	111
-1.998 h, 150 ppm	111
-1.997 h, 75 ppm	60.7
-1.993 h, 25 ppm	20.5
-1.858 h, 150 ppm	111
-1.857 h, 75 ppm	59.8
-1.854 h, 25 ppm	20.6
-1.738 h, 75 ppm	60.5
-1.735 h, 150 ppm	112
-1.73 h, 25 ppm	20.9
-1.598 h, 75 ppm	60.6
-1.595 h, 25 ppm	21.3
-1.595 h, 150 ppm	113
-1.484 h, 150 ppm	114
-1.483 h, 25 ppm	21.4
-1.479 h, 75 ppm	61.3
-1.344 h, 25 ppm	21.5
-1.344 h, 150 ppm	114
-1.343 h, 75 ppm	60.7
-1.209 h, 150 ppm	115
-1.208 h, 75 ppm	60.8
-1.204 h, 25 ppm	21.5
-1.085 h, 25 ppm	21.9
-1.085 h, 150 ppm	117
-1.08 h, 75 ppm	61.2
-1 s, 25 ppm	22.2
-0.9371 h, 25 ppm	21.7
-0.9328 h, 75 ppm	61.6
-0.9261 h, 150 ppm	117
-0.8014 h, 75 ppm	62.6
-0.7986 h, 150 ppm	119
-0.7936 h, 25 ppm	22.1
-0.6591 h, 150 ppm	118
-0.6578 h, 75 ppm	62
-0.6461 h, 25 ppm	21.2
-0.5396 h, 150 ppm	120
-0.5384 h, 75 ppm	63.7
-0.5345 h, 25 ppm	22.2
-0.399 h, 25 ppm	22.6
-0.3988 h, 75 ppm	63.1
-0.3961 h, 150 ppm	119
-0.2646 h, 150 ppm	120
-0.2633 h, 75 ppm	63.2
-0.2555 h, 25 ppm	22.1
-0.1359 h, 25 ppm	22.4
-0.1358 h, 75 ppm	63.9
-0.1331 h, 150 ppm	121

CC(C)[C@]12CC(=O)[C@H](C)[C@H]1C2 [alpha-Thujone]
Settings	concentration in brain [ng/g]	concentration in plasma [ng/mL]
Rat [2]	3920	–
Rat [3]	–	113
Rat [4]	–	201
Rat [5]	–	248

c1ccncc1 [Pyridine]
Settings	concentration in plasma [ng/mL]
Rat [6]	143

Rat [7]
Settings	concentration in plasma [ng/mL]
4 h	2550
5 min	794

O=C(c1ccccc1)c1ccc(O)cc1O [2,4-Dihydroxybenzophenone]
Settings	concentration in plasma [ng/mL]
Mouse [8]	104
Mouse [9]	1290

O=C(O)COc1ccc(Cl)cc1Cl [2,4-Dichlorophenoxyacetic acid]
Hamster
Settings	concentration in plasma [ng/mL]
1.5 h	327
2 h	159
2.5 min	127000
5 min	68500
10 min	43200
20 min	15900
40 min	2690

O=S(=O)([O-])C(F)(F)C(F)(F)C(F)(F)C(F)(F)C(F)(F)C(F)(F)F.[K+] [Perfluorohexane-1-sulphonic acid – potassium salt]
Settings	concentration in liver [ng/g]
Rat [10]	54100
Rat [11]	53400

Source: EPA's CvTdb concentration-time database
